Screens from PubChem BioAssay.
Ba/F3 V617F tox: reduce viability of Ba/F3 cells dependent on JAK2V617F. inhibition, % at 5.6 µM. AID 1446. 220,000 tested, 1.1% active. Ba/F3 EpoR-JAK2V617F viability, ATP luminescence;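 active means inhibition above the campaign mean plus 3 SD over all tested compounds, cut at about 24% in these data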;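 further: cytokine-independent growth of Ba/F3 cells driven by EpoR plus mutant JAK2; 0% = DMSO-treated cells and 100% = JAK inhibitor I control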
Lmaj promast: reduces viability of Leishmania major promastigotes. resazurin fluorescence viability. inhibition, % at 10 µM. AID 1063. 200,000 tested, 9% active; in the data active means inhibition above about 50%;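 further: promastigotes grown with compound for 44 hours at 28 °C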
APP 5UTR inh: APP translation inhibition | SH-SY5Y APP 5'UTR-luciferase reporter, luminescence | inhibition, % at 2 µM | 190,000 tested, 0.82% active | AID 1285;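 active means inhibition above a set limit, derived from the sample mean plus 3 SD, cut at about 45% in these data; inconclusive means one replicate passes the limit while the other fails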
MT stabilizer: microtubule stabilizers in HeLa cells; HeLa tubulin immunostaining HCS, 24 h; share of cells brighter than vehicle mean+2SD; % tubulin-high responders, % at 10 µM; 200,000 tested, 0.83% active;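 active means plate Z-score above 3 for both tubulin-high and condensed-nucleus cell shares, with cell loss under 80%, at 10 µM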;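 further: anti alpha tubulin signal scored within the nucleus-defined area of each cell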
b-catenin transl: modulators of beta-catenin nuclear translocation; 190,000 tested, 0.3% active; AID 1665; HeLa beta-catenin nuclear translocation, immunofluorescence imaging; nuclear translocation activity, % at 5 µM;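 active means nuclear translocation activity above 50% at 5 µM, with a well cell count of 50 or more; inconclusive means wells under 50 cells across six images, flagged as toxic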;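 further: per-cell ratio of nuclear to cytoplasmic median beta-catenin stain intensity; plate controls were DMSO negative control for no effect and GSK-3 inhibitor IX positive control for full effect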
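test system = HeLa cells, endogenous beta-catenin | dosing = single 5 µM dose plus 0.02–20 µM confirmation series | times = compound treatment 24 h, 37°C, 5% CO2 | technique = beta-catenin immunofluorescence imaging with DAPI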
BaF3 parental: parental Ba/F3 viability inhibition as JAK2V617F counter-screen; CellTiter-Glo ATP luminescence; inhibition, % at 5.6 µM; 220,000 tested, 1.1% active;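 active means inhibition above a per-campaign cutoff, the mean inhibition of all tested compounds plus 3 SD, cut at about 27% in these data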;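 further: 0% = DMSO wells and 100% = JAK Inhibitor I control wells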
* hit, by the source's call; ? = inconclusive; . = not tested or not shown. Hits are enriched below; roughly 9.6% of the tested compounds scored in any of these assays.

SMILES | Ba/F3 V617F tox | Lmaj promast | APP 5UTR inh | MT stabilizer | b-catenin transl | BaF3 parental
COc1ccc(COc2cc(-c3cccc(OC)c3)nc3ccc(NC(=O)c4ccccc4)cc23)cc1 | -0.1 | 68.4* | -1.1 | 6.4 | . | 5.6
Cc1cccc(-n2cc(CN3CCN(Cc4nccn4C)CC3)c(-c3cccc(F)c3)n2)c1 | 2.8 | 89.7* | -21.5 | 4.4 | -2.9 | 9.9
O=C(c1cn(-c2ccccc2)nc1-c1ccc(F)cc1)N1CCCCC1 | 1.2 | 81.3* | -11.0 | 4.1 | . | 7.3
O=C(OCc1cc(=O)n2c(n1)sc1ccccc12)c1ccc(O)cc1 | 7.3 | 58.9* | -0.6 | 2.4 | -1.7 | 7.5
Cc1[nH]n2c(=O)c3c(nc2c1-c1ccc(F)cc1)CCCC3 | -3.1 | 100.3* | 5.0 | 1.1 | -0.2 | 0.2
COc1cccc(C2C=C(Nc3ccccc3)C(=O)N2c2ccccc2)c1 (stereo not drawn) | -1.9 | 66.2* | 12.8 | 2.1 | -2.5 | 3.4
COc1ccc(COc2ccccc2C(=O)Nc2ccccn2)cc1[N+](=O)[O-] | -1.5 | 61.6* | -16.3 | 2.2 | 2.4 | 2.0
O=C1CC(SC2=NCCS2)C(=O)N1c1cccc(Cl)c1Cl (stereo not drawn) | -1.3 | -4.8 | -17.2 | 3.2 | -0.7 | 2.2
CN1CCN(c2ccc(CNS(=O)(=O)Cc3ccc(Cl)cc3)cc2)CC1 | 2.1 | . | . | . | 1.9 | 1.2
CCN1CCN(C(=O)CCc2ccc(S(=O)(=O)NCCc3ccccc3)cc2)CC1 | -1.9 | 22.6 | 55.6* | 3.1 | -2.1 | 0.5
CCOc1ccc(C(=O)c2cc([N+](=O)[O-])ccc2N2CCOCC2)cc1 | 96.9* | 0.0 | 94.1* | 14.9* | 36.6 | 95.7*
CC(OC(=O)c1cc2sccc2n1C)C(=O)NCc1ccc2c(c1)OCO2 (stereo not drawn) | 5.9 | -4.5 | 4.4 | 1.9 | 0.6 | 12.9
COc1ccc(/C=C2\SC(=O)N(CCNC(=O)C3CC4C=CC3C4)C2=O)cc1 (stereo not drawn) | 1.9 | 95.8* | -202.5 | 3.1 | 1.2 | 2.5
OC(COc1c(Br)cc(Br)cc1Br)CN1CCOCC1 (stereo not drawn) | 4.3 | 79.1* | 7.0 | 5.7 | -1.1 | 4.4
O=C(N/N=C/C=C\c1ccc([N+](=O)[O-])cc1)c1cccnc1 | -2.4 | . | . | . | -3.0 | -1.8
CNC(=O)c1cc2cc(OC)ccc2n1CCN(Cc1ccccc1)Cc1ccccc1 | -0.8 | 100.2* | -7.3 | 1.3 | -0.8 | 0.0
O=[N+]([O-])c1ccccc1CN1CCN(Cc2c[nH]c3ccccc23)CC1 | 12.6 | 12.3 | 24.4 | 2.4 | -1.9 | -0.6
O=C(c1cc2ccccc2oc1=O)N(Cc1ccccc1)Cc1ccc2c(c1)OCO2 | -1.8 | 61.0* | 9.1 | 4.1 | . | 0.2
O=C(c1ccc(S(=O)(=O)N2CCCC2)cc1)N1CCN(Cc2ccc3c(c2)OCO3)CC1 | 0.3 | 93.8* | -5.4 | 2.7 | -0.3 | 4.9
Cc1ccc(S(=O)(=O)N/N=C/c2ccc(OS(=O)(=O)c3ccc(C)c([N+](=O)[O-])c3)cc2)cc1 | 6.0 | 9.4 | 1.8 | 2.2 | 2.3 | 6.7
COc1ccccc1Cn1c(-c2ccccc2OC)nc2ccccc21 | -3.2 | 98.4* | 0.3 | 1.2 | 1.0 | 1.0
Cc1cc(C)n(-c2nc(Nc3ccccc3)nc(-n3nc(C)cc3C)n2)n1 | -0.8 | -5.5 | 2.4 | 2.0 | -1.6 | 2.2
CC(=O)c1c(N)c(C#N)c(C)n1-c1ccc(Br)cc1 | -2.8 | 1.6 | 10.4 | 3.2 | . | 0.8
CN(C)c1ccc(/C=C/c2ccc3ccccc3[n+]2C)cc1 | 101.6* | 100.4* | -16.6 | 31.6 | -0.2 | 100.5*
O=C(O)C(Cc1cn[nH]n1)=NO | -2.8 | . | . | . | 2.0 | -4.9
SMILES | Ba/F3 V617F tox | Lmaj promast | APP 5UTR inh | MT stabilizer | b-catenin transl | BaF3 parental
CCN1CCN(Cc2ccc(NC(=O)Nc3ccc(SC)cc3)cc2)CC1 | -0.1 | 3.5 | -44.9 | 2.4 | 0.3 | 0.0
COCC(C)NC(=O)c1ccc(N(C)C)cc1 (stereo not drawn) | 3.0 | -7.6 | 2.0 | 2.6 | 1.4 | 4.0
O=C(NN=C1CCCCCCCCCCC1)c1cccnc1 | -2.0 | -6.2 | 14.1 | 3.0 | -1.6 | 6.2
FC(F)(F)c1ccc(-c2noc(CN3CCCN(C4CCCCC4)CC3)n2)cc1 | 5.3 | 83.8* | -5.9 | 2.6 | -1.2 | 12.2
Cc1cc2c3c(c1C)C1(C(=O)N3C(C)(C)CC2C)C(C#N)=C(N)Oc2cc(O)ccc21 (stereo not drawn) | 1.6 | 69.8* | 1.0 | 2.4 | -7.9 | 3.6
Cc1ccsc1/C=N/NC(=O)c1cccs1 | 0.3 | -8.9 | -29.2 | 3.3 | -2.2 | 2.1
Cc1ccc(C)c(S(=O)(=O)N2CCN(CC(=O)Nc3cc(C)on3)CC2)c1 | -1.1 | 1.2 | -13.9 | 1.6 | . | 1.4
Cc1ccc(-c2cc(N)n(-c3ccc(F)cc3)n2)cc1 | -2.2 | 12.6 | -70.1 | 2.8 | -1.5 | -1.6
